Screening results (PubChem)
MrgX1 antagonist = human MrgX1 receptor antagonism, primary screen. Q96LB2. MRGX1-HEK293 calcium flux, Fluo-4, BAM8-22 antagonism; active compounds read low. B-score at 10 µM. 310,000 compounds, 1.3% hits. AID 588676;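 active = calcium-response B-score plate-corrected more than 3 library SD below zero, starting fluorescence within 5 deviations, no agonist response on first addition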;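 also: peak minus trough fluorescence over baseline after final BAM8-22 challenge near maximal dose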
Target sequence (Q96LB2 whole entry, looked up): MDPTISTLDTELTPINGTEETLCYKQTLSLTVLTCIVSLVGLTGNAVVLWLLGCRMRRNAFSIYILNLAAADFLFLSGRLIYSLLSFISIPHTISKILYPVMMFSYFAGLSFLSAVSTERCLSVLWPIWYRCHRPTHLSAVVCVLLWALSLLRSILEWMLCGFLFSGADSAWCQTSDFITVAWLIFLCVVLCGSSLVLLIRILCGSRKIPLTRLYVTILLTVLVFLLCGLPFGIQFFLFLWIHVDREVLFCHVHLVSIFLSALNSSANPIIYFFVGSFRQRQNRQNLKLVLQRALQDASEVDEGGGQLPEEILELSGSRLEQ
MrgX1 ag = activates human MrgX1 receptor signaling; Q96LB2; MrgX1-HEK293 cells, Fluo-4 calcium fluorescence, agonist mode; active compounds read high; B-score at 10 µM; 310,000 compounds, 0.44% hits;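 active = calcium response B-score plate-corrected fluorescence ratio at least 3 library SD, with starting fluorescence B-score inside 5 SD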
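Test system: Stable human MrgX1 HEK293 cell line | Schedule: Overnight plating before 1 h dye loading | Read-out basis: Baseline-normalised fluorescence change ratio, B-scored | Detection: Kinetic calcium dye fluorescence, Fluo-4 NW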
RGS4 act = RGS4 potentiation or activation; B-score at 10 µM; HEK293 M3R/inducible RGS4, carbachol calcium flux Fluo4; active compounds read low; 310,000 compounds, 0.92% hits;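 active = B-score of the integrated calcium signal more than 4 SD below the library mean, with starting fluorescence not abnormally high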;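 also: negative B-score means reduced calcium response which marks RGS4 activation or potentiation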
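Detection: kinetic calcium fluorescence imaging with Fluo4-AM dye, 2 µM / Material: HEK293 cells with stable M3R and inducible RGS4 / Schedule: recording 10 s baseline at 1 Hz, 100 s post-agonist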
RGS4 block = inhibitors of human RGS4; B-score at 10 µM; HEK293 M3R/RGS4 inducible, Fluo-4 calcium flux; active compounds read high; triggered by carbachol at its EC20; 310,000 compounds, 0.45% hits; P49798;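 active = B-score, a plate-corrected calcium signal, over three deviations above library mean, with baseline fluorescence within five deviations of library mean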;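 also: RGS4 expression induced by doxycycline in cells with stable M3 receptor; B-score is computed from the integrated fluorescence ratio over baseline after carbachol; higher B-score means a larger calcium signal and so more RGS4 inhibition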
Target sequence (P49798 whole entry, looked up): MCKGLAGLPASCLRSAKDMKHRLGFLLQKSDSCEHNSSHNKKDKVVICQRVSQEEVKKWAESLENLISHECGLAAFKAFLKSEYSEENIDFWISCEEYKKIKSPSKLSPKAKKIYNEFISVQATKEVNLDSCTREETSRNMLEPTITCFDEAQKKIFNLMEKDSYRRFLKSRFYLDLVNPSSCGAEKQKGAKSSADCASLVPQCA
MrgX1 allo act = allosterically activates human MrgX1 receptor signaling | MrgX1-HEK293, Fluo-4 calcium flux, FDSS; active compounds read high | B-score at 10 µM | Q96LB2 | 310,000 compounds, 0.63% hits;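 active = plate-corrected calcium response at least 3 library SD above typical, normal starting fluorescence, not activating the receptor alone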;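 also: compound read alongside a low EC10 to EC30 dose of BAM8-22 agonist; peak minus trough fluorescence over baseline measured at the second addition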
Hits are given with their value. A selection: hits, their analogues and other compounds. The true share with any hit is near 3.5%.

For COc1ccc(NC(=O)Cc2coc3cc(C)ccc23)cn1 the results were MrgX1 antagonist inactive, MrgX1 ag inactive, RGS4 act inactive, RGS4 block inactive and MrgX1 allo act inactive.
Screening COCCN(C(=O)Cc1cccs1)C(C(=O)NCc1ccc(OC)cc1)c1ccc(C(C)C)cc1 (configuration not stated) returned MrgX1 antagonist inactive, MrgX1 ag inactive, RGS4 act -7, RGS4 block inactive and MrgX1 allo act inactive.
CC(C)C(NS(=O)(=O)c1ccc2c(c1)C(C)(C)C(=O)N2C)C(=O)NCc1ccccc1Cl (configuration not stated) was read as MrgX1 antagonist inactive, MrgX1 ag inactive, RGS4 act inactive, RGS4 block inactive and MrgX1 allo act inactive.
`COc1ccc(CCNC(=O)c2ccc(CN3CCC(Cc4ccccc4)CC3)cc2)cc1OC` gave MrgX1 antagonist -5.2, MrgX1 ag inactive, RGS4 act inactive, RGS4 block inactive and MrgX1 allo act inactive.
COC(=O)c1ccc(CSc2nnc(SCc3ccc(C(=O)OC)o3)s2)o1 was read as MrgX1 antagonist inactive, MrgX1 ag inactive, RGS4 act inactive, RGS4 block inactive and MrgX1 allo act inactive.
`C=CCNC(=O)c1ccc(NC(=O)C2=CSCCO2)cc1` gave MrgX1 antagonist inactive, MrgX1 ag inactive, RGS4 act inactive, RGS4 block inactive and MrgX1 allo act inactive.
`CCOP(=O)(OCC)C1NC(=O)N(c2ccccc2)C1=O` (configuration not stated) gave MrgX1 antagonist inactive, MrgX1 ag inactive, RGS4 act inactive, RGS4 block inactive and MrgX1 allo act inactive.
For CC(C)NC(=S)N1CCN(Cc2ccc3c(c2)OCO3)CC1 the results were MrgX1 antagonist inactive, MrgX1 ag inactive, RGS4 act inactive, RGS4 block inactive and MrgX1 allo act inactive.
For N#C/C(=C\c1ccccc1[N+](=O)[O-])C(=O)NC1CCCCC1 the results were MrgX1 antagonist inactive, MrgX1 ag 35, RGS4 act inactive, RGS4 block inactive and MrgX1 allo act inactive.
For COc1ccc(CNCCC(c2ccc(OC(C)C)cc2)C(C)C)cc1OC (configuration not stated) the results were MrgX1 antagonist inactive, MrgX1 ag inactive, RGS4 act inactive, RGS4 block inactive and MrgX1 allo act inactive.
For Cc1cccn2c(=O)c(/C=C(\C#N)S(=O)(=O)c3ccccc3)c(N3CCN(Cc4ccccc4)CC3)nc12 the results were MrgX1 antagonist inactive, MrgX1 ag inactive, RGS4 act -7.2, RGS4 block inactive and MrgX1 allo act inactive.
`CCc1nc(Nc2ccc3c(c2)OCCO3)c2oc3ccccc3c2n1` gave MrgX1 antagonist inactive, MrgX1 ag inactive, RGS4 act -7.3, RGS4 block inactive and MrgX1 allo act inactive.
Screening CN(C)c1ccc(/C=C/c2nc3ccccc3c(=O)n2CCO)cc1 returned MrgX1 antagonist inactive, MrgX1 ag 32.2, RGS4 act inactive, RGS4 block inactive and MrgX1 allo act inactive.
For CC(=O)c1cccc(N2C(=NC(=O)C3CC3)SC3CS(=O)(=O)CC32)c1 (configuration not stated) the results were MrgX1 antagonist inactive, MrgX1 ag inactive, RGS4 act inactive, RGS4 block inactive and MrgX1 allo act inactive.
Cc1ccc(-c2noc(-c3cc(C(C)(C)C)nn3Cc3ccccc3)n2)cc1 was read as MrgX1 antagonist -6.8, MrgX1 ag inactive, RGS4 act inactive, RGS4 block inactive and MrgX1 allo act inactive.
For O=C(Cc1cccc(C(F)(F)F)c1)NCC(c1ccco1)N1CCCCC1 (configuration not stated) the results were MrgX1 antagonist inactive, MrgX1 ag inactive, RGS4 act inactive, RGS4 block inactive and MrgX1 allo act inactive.
`Clc1ccc2c(c1)C(N1CCNCC1)Cc1ccccc1S2` (configuration not stated) gave MrgX1 antagonist inactive, MrgX1 ag inactive, RGS4 act -7.8, RGS4 block inactive and MrgX1 allo act inactive.
COc1ccc(C/C(C)=N/NS(=O)(=O)c2ccc(Br)cc2)cc1 was read as MrgX1 antagonist inactive, MrgX1 ag inactive, RGS4 act inactive, RGS4 block inactive and MrgX1 allo act inactive.
For CCn1c(C)nc2cc(C(=O)NNC(=S)Nc3ccccc3)ccc21 the results were MrgX1 antagonist inactive, MrgX1 ag inactive, RGS4 act inactive, RGS4 block inactive and MrgX1 allo act inactive.
`CCCCCc1cc(=O)oc2c(C(CCN3CCCCC3)c3ccc(OC)cc3)c(OC)cc(OC)c12` (configuration not stated) gave MrgX1 antagonist inactive, MrgX1 ag inactive, RGS4 act inactive, RGS4 block inactive and MrgX1 allo act inactive.
`CC1(C)N=C(N)N=C(N)N1c1ccc(Oc2ccc(Cl)cc2)c(Cl)c1` gave MrgX1 antagonist inactive, MrgX1 ag inactive, RGS4 act -7.53, RGS4 block inactive and MrgX1 allo act inactive.
For O=c1c2ccccc2nc(/C=C/c2c[nH]c3ccccc23)n1CCO the results were MrgX1 antagonist inactive, MrgX1 ag inactive, RGS4 act -7.43, RGS4 block inactive and MrgX1 allo act inactive.
COc1ccc(/C=C/c2nc(-c3ccccc3O)n[nH]2)cc1 was read as MrgX1 antagonist inactive, MrgX1 ag inactive, RGS4 act inactive, RGS4 block inactive and MrgX1 allo act inactive.
c1ccc(SSc2ccccn2)nc1 was read as MrgX1 antagonist inactive, MrgX1 ag 32, RGS4 act inactive, RGS4 block inactive and MrgX1 allo act inactive.
COc1ccc(/C=C2\SC(=S)N(C(C(=O)O)c3ccccc3)C2=O)c(OC)c1 (configuration not stated) was read as MrgX1 antagonist -5.2, MrgX1 ag inactive, RGS4 act inactive, RGS4 block inactive and MrgX1 allo act inactive.
`O=c1ccc2cc3c4c(c2o1)CCCN4CCC3` gave MrgX1 antagonist inactive, MrgX1 ag inactive, RGS4 act -7.4, RGS4 block inactive and MrgX1 allo act inactive.
Screening Cc1ccc(SCCNC(=O)c2ccc(C)c([N+](=O)[O-])c2)cc1 returned MrgX1 antagonist inactive, MrgX1 ag inactive, RGS4 act -7, RGS4 block inactive and MrgX1 allo act inactive.
For CC1CCCCC1NC(=S)NC(=O)c1sc2ccccc2c1Cl (configuration not stated) the results were MrgX1 antagonist inactive, MrgX1 ag inactive, RGS4 act inactive, RGS4 block inactive and MrgX1 allo act inactive.
`CCOC(=O)CCc1c(C)nc2cc(-c3ccccc3OC)[nH]n2c1=O` gave MrgX1 antagonist inactive, MrgX1 ag inactive, RGS4 act inactive, RGS4 block inactive and MrgX1 allo act inactive.
Screening COc1ccc(-c2csc(=Nc3ccccc3)n2CCO)cc1 returned MrgX1 antagonist inactive, MrgX1 ag inactive, RGS4 act inactive, RGS4 block inactive and MrgX1 allo act 15.
Cc1cccc(C(=O)Oc2ccc(/C=N/O)cc2)c1 was read as MrgX1 antagonist inactive, MrgX1 ag inactive, RGS4 act inactive, RGS4 block inactive and MrgX1 allo act 7.7.
CCOc1ccccc1N1CCN(Cc2cccc(OC)c2OC)CC1 was read as MrgX1 antagonist inactive, MrgX1 ag inactive, RGS4 act inactive, RGS4 block inactive and MrgX1 allo act inactive.
`CC(C)NCC(O)COCCOc1ccc(C(C)(C)C)cc1` (configuration not stated) gave MrgX1 antagonist -5.2, MrgX1 ag inactive, RGS4 act inactive, RGS4 block inactive and MrgX1 allo act inactive.
